Screens: PubChem BioAssay, several laboratories
BaF3 parental: reduces parental Ba/F3 cell viability, JAK2V617F counter-screen; CellTiter-Glo ATP luminescence; inhibition, % at 5.6 µM; 1.1% of 220,000 active;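 active = inhibition above a per-campaign cutoff, the mean inhibition of all tested compounds plus 3 SD, cut at about 27% in these data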
Ba/F3 V617F tox: loss of viability in JAK2V617F-driven Ba/F3 cells. Ba/F3 EpoR-JAK2V617F viability, ATP luminescence. inhibition, % at 5.6 µM. 1.1% of 220,000 active;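 active = inhibition above the campaign mean plus 3 SD over all tested compounds, cut at about 24% in these data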;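 note: cytokine-independent growth of Ba/F3 cells driven by EpoR plus mutant JAK2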
MT stabilizer: stabilizes microtubules in HeLa cells | AID 2205 | HeLa tubulin immunostaining HCS, 24 h; share of cells brighter than vehicle mean+2SD | 0.83% of 200,000 active | % tubulin-high responders, % at 10 µM;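 active = plate Z-score above 3 for both tubulin-high and condensed-nucleus cell shares, with cell loss under 80%, at 10 µM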;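 note: anti alpha tubulin signal scored within the nucleus-defined area of each cell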
APP 5UTR inh: APP translation inhibition. SH-SY5Y APP 5'UTR-luciferase reporter, luminescence. inhibition, % at 2 µM. 0.82% of 190,000 active;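 active = inhibition above a set limit, derived from the sample mean plus 3 SD, cut at about 45% in these data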
b-catenin transl: beta-catenin nuclear translocation modulation; 0.3% of 190,000 active; nuclear translocation activity, % at 5 µM; HeLa beta-catenin nuclear translocation, immunofluorescence imaging;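 active = nuclear translocation activity above 50% at 5 µM, with a well cell count of 50 or more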;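 note: per-cell ratio of nuclear to cytoplasmic median beta-catenin stain intensity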
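Read-out: Nuclear/cytoplasmic beta-catenin signal ratio, % activation | Assay system: Human HeLa cell line | Times: 24 h compound exposure at 37°C, 5% CO2 | Signal: Fluorescence imaging of beta-catenin antibody stain plus DAPI | Dosing: 5 µM primary, 0.02–20 µM confirmation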
IEC-6 cytotox: kills IEC-6 intestinal cells in KLF5 counter-screen; IEC-6 cytotoxicity, luminescence viability; inhibition, % at 5 µM; 0.78% of 290,000 active; AID 1825
IEC-6 cytotox cf: IEC-6 cytotoxicity, confirmation assay; shares compounds with IEC-6 cytotox; IEC-6 rat intestinal epithelial viability, luminescence; inhibition, % at 5 µM; 63% of 1,900 active
Hits are given with their value; - = inactive; ? = inconclusive; . = not tested or not shown. In the library only some 2.2% were active in any assay of this set; here they are far more common. Cut-off read from the data, not from the text of the source, unless noted: active = inhibition above about 22%; inactive = the rest.

SMILES	BaF3 parental	Ba/F3 V617F tox	MT stabilizer	APP 5UTR inh	b-catenin transl	IEC-6 cytotox	IEC-6 cytotox cf
C=CCN1C(=O)C(O)(CC(=O)c2ccco2)c2cc(Br)ccc21 (centres undefined)	-	-	-	-	-	87.1	23.0
N=c1ccn2c(n1)OC1C(O)C(CO)OC12 (centres undefined)	80	75	.	.	-	92	72
COc1ccc(N/N=C/c2c(C(=O)O)ccc3ccccc23)cc1	40	35	.	.	-	41	36
Cc1ccc(Oc2nc3ccccn3c(=O)c2/C=C(\C#N)C(=O)NC2CCS(=O)(=O)C2)c(C)c1 (centres undefined)	.	.	.	.	.	56	34
Cn1ncc2c(NCc3ccccc3)ncnc21	-	-	-	-	-	-	.
CCN(CC)c1ccc(C=O)c(OC)c1	-	-	-	-	-	-	.
CCCN(CCC)CCCNC(=O)c1cc2c(=O)n(CC)c3ccccc3c2s1	.	.	.	.	.	22	-
Cc1cc(OCCCCNC(C)C)cc(C(C)C)c1	-	-	-	-	-	-	.
CN(C)c1ccc(/C=C/c2ccc3c4ccccc4ccc3[n+]2-c2ccccc2)cc1	89	101	-	83	?	65	80
CCOC(=O)c1ccc(NC(=O)Cn2ncc(Cl)c(Cl)c2=O)cc1	62.9	56.1	-	95.8	.	34.6	31.8
CCn1c(C(=O)OC)cc2c1ccn2-c1ccc(F)cc1	-	-	-	-	.	-	.
CCn1c(SCC(=O)Nc2cccc(C)c2)nc2ccccc2c1=O	.	.	.	.	.	22	-
O=c1oc2cc(OCCO)ccc2c2c1CCCC2	.	.	.	.	.	-	.
Cc1cccc(N2CCN(C(=O)N3CCCCC3)CC2)c1C	-	-	-	-	-	-	.
CCOc1ccc(CN2CCC(C(=O)Nc3cccc(-c4ccn[nH]4)c3)CC2)cc1Cl	.	.	.	.	.	-	.
Cc1[nH]n(-c2ccccc2)c(=O)c1/C=N/NC(=O)c1ccc(O)cc1O	.	.	.	.	.	-	.
O=c1oc(-c2ccccc2)cc(Cl)c1Cl	.	.	.	.	.	30.9	-
COc1cccc(N2CCN(c3nc(C)cc(=O)[nH]3)CC2)c1	.	.	.	.	.	-	.
Cc1cc(=O)oc2cc(OCCc3ccccc3)ccc12	.	.	.	.	.	44.4	22.4
COCCCNC(=S)NNC(=S)NCCCOC	-	-	.	.	-	22.4	-
COc1ccc(Br)cc1CSC(=N)N	-	-	-	-	-	-	.
CC(=O)Oc1ccccc1C(=O)OCCN=C1NS(=O)(=O)c2ccccc21	.	.	.	.	.	-	.
COCC1CCN(C(=O)CCc2nnc(C3(c4ccc(Cl)cc4)CCC3)o2)CC1	.	.	.	.	.	-	.
O=C1CC(c2ccccc2)CC(O)=C1C=Nc1ccccc1Cl (centres undefined)	-	-	-	-	-	-	.
CC1CC(C)(C)Nc2ccc(N=O)cc21 (centres undefined)	93	97	-	65	-	24	-
SMILES	BaF3 parental	Ba/F3 V617F tox	MT stabilizer	APP 5UTR inh	b-catenin transl	IEC-6 cytotox	IEC-6 cytotox cf
CN1CCN(C(=O)c2cc(C(C)(C)C)cc(C(C)(C)C)c2)CC1	-	-	-	-	-	-	.
Cc1cc(-c2nnc3n2N=C(c2ccc(-c4ccccc4)cc2)CS3)n[nH]1	-	-	-	-	-	-	.
CCOc1ccc(NC(=O)CN2C(=O)CSC2=O)cc1	-	-	-	-	-	-	.
O=Cc1[nH]c2ccccc2c1N(C(=O)CCl)c1ccc([N+](=O)[O-])cc1	-	-	.	.	-	-	.
CC(C)CC(=O)Nc1cccc(-c2nc3ncccc3o2)c1	.	.	.	.	.	-	.
C=CCc1c(NCCO)nc(C)[nH]c1=O	-	-	-	-	-	-	.
Cc1ccc(S(=O)(=O)c2nc(-c3ccccc3Br)oc2N(C)C)cc1	.	.	.	.	.	-	.
CCN(CC)c1ccc(/C=N/NC(=O)CNC(=O)C2COc3ccccc3O2)c(O)c1 (centres undefined)	.	.	.	.	.	51.7	48.3
O=C(N/N=C/C(Br)=C/c1ccccc1)c1n[nH]c2c1CCC2	91.7	92.0	-	.	160.7	94.0	-
O=C(N/N=C/c1ccc(Cl)cc1)c1n[nH]c2c1CCCC2	70.9	74.9	.	.	99.9	81.6	63.2
COc1ccc(CNC(=O)N2CCc3ccccc3C2)cc1	.	.	.	.	.	-	.
O=C(COc1ccccc1F)N1CCN(S(=O)(=O)/C=C/c2ccccc2)CC1	-	-	-	-	-	-	.
Cc1nn(C)cc1S(=O)(=O)Nc1cccc(Cl)c1	.	.	.	.	.	-	.
Fc1ccc(-c2csc(Nc3ccccn3)n2)cc1	.	.	.	.	.	32.3	-
CCCC(=O)Nc1nc2ccc(C(=O)OCC)cc2s1	-	-	-	-	-	-	.
COc1ccc(/C=C2\SC(=S)N(CC(=O)NC3C=CS(=O)(=O)C3)C2=O)cc1 (centres undefined)	.	.	.	.	.	-	.
S=C(Nc1ccccc1Cl)N1CCCC1	-	-	-	-	-	-	.
Cc1[nH]n(-c2ccc(Br)cc2)c(=O)c1/C=N/NC(=O)c1ccccc1	.	.	.	.	.	65.4	59.8
CC(Nc1ncnc2ccccc12)c1ccccc1 (centres undefined)	.	.	.	.	.	28.1	27.2
Cn1c(=O)[nH]c(Nc2ccccc2)c([N+](=O)[O-])c1=O	-	-	-	-	-	-	.
COc1ccc(OC)c(Nc2cc(-c3ccccc3)nc(N)n2)c1	76	83	-	94	.	89	57
Cc1ccc(S(=O)(=O)c2nc(-c3ccccc3Cl)oc2N(C)C)cc1	.	.	.	.	.	24.4	-
Cc1[nH]n(-c2ccccc2)c(=O)c1/C=N/NC(=O)c1cccc(F)c1	.	.	.	.	.	22.0	-
C/C(=N\Nc1nc(N2CCCCCC2)nc(N2CCCCCC2)n1)c1ccccc1	-	-	-	-	-	-	.
C=C(C)COc1ccc(-c2[nH]ncc2-c2ccc(OC)c(OC)c2)c(O)c1	65.8	81.1	58.1	91.1	-	62.3	56.9
SMILES	BaF3 parental	Ba/F3 V617F tox	MT stabilizer	APP 5UTR inh	b-catenin transl	IEC-6 cytotox	IEC-6 cytotox cf
Brc1cccc2sc(N3CCCC3)nc12	-	-	-	-	-	-	.
Cc1ccc(C(C)C)c(OCc2ccc(C(=O)N/N=C/c3cccc(O)c3O)cc2)c1	89.9	96.8	-	79.7	-	41.4	78.0
CC(=O)c1ccc(N/N=C(/C(N)=O)C2=NC(C)(C)Cc3ccccc32)cc1	-	-	-	-	-	39.7	32.6
Cc1ccc(O)c(-c2cc(-c3ccc(F)cc3)no2)c1	.	.	.	.	.	-	.
CC1=Nc2cc(C(=O)NCC3CCCO3)ccc2Sc2ccc(Br)cc21 (centres undefined)	-	-	.	.	-	43	29
COc1ccccc1CNC(=O)COC(=O)c1ccc(Cl)c(N)c1	-	-	-	-	-	-	.
COc1ccc(C2=NOC(C(=O)NCc3cccs3)C2)cc1OC (centres undefined)	75.5	87.3	41.2	.	.	51.8	51.5
CCCCC(CC)CNC(=O)CN1C(=O)NC2(CCc3ccccc32)C1=O (centres undefined)	.	.	.	.	.	-	.
